Measured values taken from ChEMBL document CHEMBL1138089, “Cell permeation of a Trypanosoma brucei aldolase inhibitor: evaluation of different enzyme-labile phosphate protecting groups” (Bioorg Med Chem Lett, 2006).

How the values were obtained:
Leishmania infantum = assay: Inhibitory activity against Leishmania […]; type: functional, organism-based
Procedure, shortened: (§1)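 Parasites grown inside host macrophages in serum-containing medium, so compounds must cross the macrophage and parasite membranes; tested in vitro.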

Trypanosoma brucei = assay: Inhibitory activity against Trypanosoma brucei; type: functional, organism-based
Procedure, shortened: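 Parasites cultured free in serum-containing medium without macrophages; prodrugs tested in vitro against the cultures.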

Plasmodium falciparum = assay: Inhibitory activity against Plasmodium falciparum; type: functional, organism-based
MRC5 = assay: Cytotoxicity against human MRC5 cells; type: functional, cell-based
Trypanosoma cruzi = assay: Inhibitory activity against Trypanosoma cruzi; type: functional, organism-based; procedure, shortened: as §1

| SMILES | IC50 (Leishmania infantum) [µM] | IC50 (Trypanosoma brucei) [µM] | IC50 (Plasmodium falciparum) [µM] | IC50 (MRC5) [µM] | IC50 (Trypanosoma cruzi) [µM] |
| --- | --- | --- | --- | --- | --- |
| CC(C)(C)C(=O)SCCOP(=O)(OCCSC(=O)C(C)(C)C)Oc1ccc(O)c(C=O)c1 | 25 | 16 | 12 | 6 | 15 |
| CC(=O)OCCSSCCOP(=O)(OCCSSCCOC(C)=O)Oc1ccc(O)c(C=O)c1 | > 50 | > 50 | > 50 | > 50 | > 50 |
| CC(C)(C)C(=O)OCOP(=O)(OCOC(=O)C(C)(C)C)Oc1ccc(O)c(C=O)c1 | > 50 | 20 | > 50 | > 50 | > 50 |
| CC(=O)Oc1ccccc1CCC(=O)OCOP(=O)(OCOC(=O)CCc1ccccc1OC(C)=O)Oc1ccc(O)c(C=O)c1 | > 50 | > 50 | > 50 | > 50 | > 50 |
| O=Cc1cc(OP(=O)(O)O)ccc1O | > 50 | > 50 | > 50 | > 50 | > 50 |
